Measurements published in ChEMBL document CHEMBL1275556, “High prevalence of plasmid-mediated quinolone resistance genes qnr and aac(6')-Ib-cr in clinical isolates of Enterobacteriaceae from nine teaching hospitals in China” (2008).
Values after ≈ are worked out from the molar mass of the structure shown.

Columns and labels:
Format in all cases: functional
Citrobacter freundii [1] = experiment: Antimicrobial activity against aac(6')-Ib-cr-positive Citrobacter freundii PU55 harboring GyrA T83I, ParC S80I mutant, wild-type GyrB, qnrA genes by agar dilution method in presence of clavulanic acid
Outline: (§1)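 MICs were determined by the CLSI agar dilution method (M7-A7) and interpreted against CLSI M100-S17 breakpoints.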

Enterobacter cloacae [2] = experiment: Antimicrobial activity against aac(6')-Ib-cr-negative Enterobacter cloacae SH39T harboring qnrA gene by agar dilution method in presence of clavulanic acid
Outline: (§2)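 Transconjugants came from conjugation of qnr and/or aac(6')-Ib-cr-carrying donors with azide-resistant E. coli J53. […] MICs were determined by CLSI agar dilution (M7-A7) and interpreted by M100-S17.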

Citrobacter freundii [3] = experiment: Antimicrobial activity against aac(6')-Ib-cr-positive Citrobacter freundii TJ15 harboring GyrA T83I, ParC S80I mutant, wild-type GyrB, qnrB genes by agar dilution method; outline: as §1
Citrobacter freundii [4] = experiment: Antimicrobial activity against aac(6')-Ib-cr-positive Citrobacter freundii TJ15T harboring wild-type GyrA, ParC, GyrB genes by agar dilution method; outline: as §1
Citrobacter freundii [5] = experiment: Antimicrobial activity against aac(6')-Ib-cr-positive Citrobacter freundii TJ15T harboring wild-type GyrA, ParC, GyrB genes by agar dilution method in presence of clavulanic acid; outline: as §1
Enterobacter cloacae [6] = experiment: Antimicrobial activity against aac(6')-Ib-cr-negative Enterobacter cloacae WH42 harboring wild-type GyrA, ParC, GyrB and qnrA genes by agar dilution method
Klebsiella pneumoniae [7] = experiment: Antimicrobial activity against aac(6')-Ib-cr-positive Klebsiella pneumoniae WH99 harboring wild-type GyrA, ParC, GyrB and qnrB genes by agar dilution method in presence of clavulanic acid
Outline: (§3)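 MICs measured by CLSI agar dilution (M7-A7) and interpreted against CLSI M100-S17 breakpoints. Strains were clinical Enterobacteriaceae isolates or the azide-resistant E. coli J53 recipient.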

Klebsiella pneumoniae [8] = experiment: Antimicrobial activity against aac(6')-Ib-cr-positive Klebsiella pneumoniae WH99T harboring qnrB gene by agar dilution method in presence of clavulanic acid; outline: as §2
Escherichia coli [9] = experiment: Antimicrobial activity against Escherichia coli J53 harboring wild-type GyrA, ParC, GyrB genes by agar dilution method in presence of beta-lactamase inhibitor clavulanic acid
Outline: (§4)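 MICs were determined by CLSI agar dilution (M7-A7) and interpreted by CLSI M100-S17 breakpoints. The curator's line names the β-lactamase inhibitor added.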

Enterobacter cloacae [10] = experiment: Antimicrobial activity against aac(6')-Ib-cr-negative Enterobacter cloacae FJ67 harboring […] and qnrS genes by agar dilution method
Klebsiella pneumoniae [11] = experiment: Antimicrobial activity against aac(6')-Ib-cr-positive Klebsiella pneumoniae GZ40 harboring GyrA S83I, ParC S80I mutant, wild-type GyrB and qnrB genes by agar dilution method; outline: as §1
Enterobacter cloacae [12] = experiment: Antimicrobial activity against aac(6')-Ib-cr-negative Enterobacter cloacae GZ47T harboring qnrB gene by agar dilution method
Enterobacter cloacae [13] = experiment: Antimicrobial activity against aac(6')-Ib-cr-negative Enterobacter cloacae GZ51 harboring qnrA gene by agar dilution method in presence of clavulanic acid; outline: as §4
Enterobacter cloacae [14] = experiment: Antimicrobial activity against aac(6')-Ib-cr-negative Enterobacter cloacae GZ51T harboring qnrA gene by agar dilution method in presence of clavulanic acid; outline: as §2
Citrobacter freundii [15] = experiment: Antimicrobial activity against aac(6')-Ib-cr-positive Citrobacter freundii JN1 harboring GyrA T83I, ParC S80I mutant, wild-type GyrB and qnrA genes by agar dilution method in presence of clavulanic acid; outline: as §1
Klebsiella pneumoniae [16] = experiment: Antimicrobial activity against aac(6')-Ib-cr-positive Klebsiella pneumoniae JN132 harboring GyrA S83I, ParC S80I mutant, wild-type GyrB and qnrB genes by agar dilution method
Outline: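 MICs were determined on clinical isolates by CLSI agar dilution (M7-A7) and interpreted against CLSI M100-S17 breakpoints.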

Klebsiella pneumoniae [17] = experiment: Antimicrobial activity against aac(6')-Ib-cr-positive Klebsiella pneumoniae JN132T harboring qnrB gene by agar dilution method in presence of clavulanic acid
Outline: (§5)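 Transconjugants came from conjugation of qnr and/or aac(6')-Ib-cr donors into azide-resistant E. coli J53. […] MICs were measured by CLSI agar dilution (M7-A7) and interpreted per M100-S17.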

Klebsiella pneumoniae [18] = experiment: Antimicrobial activity against aac(6')-Ib-cr-positive Klebsiella pneumoniae JN41T harboring qnrB gene by agar dilution method
Outline: (§6)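 Transconjugants were made by conjugating a qnr/aac(6')-Ib-cr donor with azide-resistant E. coli J53. Selection used Trypticase soy agar with sodium azide 150 µg/ml and sulfamethoxazole 180 µg/ml. […] MICs were read by CLSI agar dilution (M7-A7) and interpreted per M100-S17.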

Citrobacter freundii [19] = experiment: Antimicrobial activity against aac(6')-Ib-cr-negative Citrobacter freundii JN64 harboring GyrA T83I, wild-type ParC, GyrB and qnrA genes by agar dilution method; outline: as §1
Citrobacter freundii [20] = experiment: Antimicrobial activity against aac(6')-Ib-cr-negative Citrobacter freundii JN64T harboring qnrA gene by agar dilution method; outline: as §1
Escherichia coli [21] = experiment: Antimicrobial activity against aac(6')-Ib-cr-negative Escherichia coli PU12T harboring wild-type GyrA, GyrB, ParC and qnrS genes by agar dilution method in presence of Tazobactam; outline: as §5
Klebsiella pneumoniae [22] = experiment: Antimicrobial activity against aac(6')-Ib-cr-negative Klebsiella pneumoniae SY22 harboring GyrA S83I, ParC S80I mutant, wild-type GyrB and qnrS genes by agar dilution method in presence of Tazobactam; outline: as §3
Klebsiella pneumoniae [23] = experiment: Antimicrobial activity against aac(6')-Ib-cr-positive Klebsiella pneumoniae SY26T harboring wild-type GyrA, ParC, GyrB and qnrB genes by agar dilution method in presence of Tazobactam; outline: as §6
Escherichia coli [24] = experiment: Antimicrobial activity against Escherichia coli J53 harboring wild-type GyrA, ParC, GyrB genes by agar dilution method in presence of beta-lactamase inhibitor Tazobactam; outline: as §3
Enterobacter cloacae [25] = experiment: Antimicrobial activity against aac(6')-Ib-cr-negative Enterobacter cloacae FJ61 harboring GyrA S83I, GyrA D87A, ParC S80I mutant, wild-type GyrB and qnrS genes by agar dilution method in presence of Tazobactam; outline: as §1
Enterobacter cloacae [26] = experiment: Antimicrobial activity against aac(6')-Ib-cr-negative Enterobacter cloacae FJ67 harboring […] and qnrS genes by agar dilution method in presence of Tazobactam; outline: as §1
Enterobacter cloacae [27] = experiment: Antimicrobial activity against aac(6')-Ib-cr-negative Enterobacter cloacae FJ67T harboring qnrS gene by agar dilution method in presence of Tazobactam; outline: as §1
Klebsiella pneumoniae [28] = experiment: Antimicrobial activity against aac(6')-Ib-cr-positive Klebsiella pneumoniae GZ40T harboring qnrB gene by agar dilution method in presence of Tazobactam; outline: as §1
Enterobacter cloacae [29] = experiment: Antimicrobial activity against aac(6')-Ib-cr-negative Enterobacter cloacae GZ47T harboring qnrB gene by agar dilution method in presence of Tazobactam; outline: as §1
Klebsiella pneumoniae [30] = experiment: Antimicrobial activity against aac(6')-Ib-cr-positive Klebsiella pneumoniae JN132 harboring GyrA S83I, ParC S80I mutant, wild-type GyrB and qnrB genes by agar dilution method in presence of Tazobactam; outline: as §3
Citrobacter freundii [31] = experiment: Antimicrobial activity against aac(6')-Ib-cr-negative Citrobacter freundii JN64 harboring GyrA T83I, wild-type ParC, GyrB and qnrA genes by agar dilution method in presence of Tazobactam; outline: as §1

`CO/N=C(\C(=O)N[C@@H]1C(=O)N2C(C(=O)O)=C(COC(C)=O)CS[C@H]12)c1csc(N)n1` [CEFOTAXIME] was tested, and the MIC (Citrobacter freundii [1]) was 256 µg/mL, the MIC (Enterobacter cloacae [2]) was 0.032 µg/mL and the MIC (Citrobacter freundii [3]) was 1 µg/mL (≈ 2.2 µM). The MIC (Citrobacter freundii [4]) was 0.125 µg/mL (≈ 0.274 µM), the MIC (Citrobacter freundii [5]) was 0.125 µg/mL and the MIC (Enterobacter cloacae [6]) was 256 µg/mL (≈ 562 µM). It also gave an MIC (Klebsiella pneumoniae [7]) of 64 µg/mL, an MIC (Klebsiella pneumoniae [8]) of 0.064 µg/mL and an MIC (Escherichia coli [9]) of 0.032 µg/mL. The MIC (Enterobacter cloacae [10]) was 256 µg/mL (≈ 562 µM), the MIC (Klebsiella pneumoniae [11]) was greater than 256 µg/mL and the MIC (Enterobacter cloacae [12]) was 0.25 µg/mL (≈ 0.549 µM). The MIC (Enterobacter cloacae [13]) was 32 µg/mL, the MIC (Enterobacter cloacae [14]) was 0.032 µg/mL and the MIC (Citrobacter freundii [15]) was 128 µg/mL. It also gave an MIC (Klebsiella pneumoniae [16]) of 32 µg/mL (≈ 70.3 µM), an MIC (Klebsiella pneumoniae [17]) of 1 µg/mL and an MIC (Klebsiella pneumoniae [18]) of 16 µg/mL (≈ 35.1 µM). For the same compound, the MIC (Citrobacter freundii [19]) was 256 µg/mL (≈ 562 µM) and the MIC (Citrobacter freundii [20]) was 16 µg/mL (≈ 35.1 µM).

`CCN1CCN(C(=O)N[C@@H](C(=O)N[C@@H]2C(=O)N3[C@@H]2SC(C)(C)[C@@H]3C(=O)O)c2ccccc2)C(=O)C1=O` [PIPERACILLIN] showed an MIC (Escherichia coli [21]) of 1 µg/mL, an MIC (Klebsiella pneumoniae [22]) of 4 µg/mL and an MIC (Klebsiella pneumoniae [23]) of 2 µg/mL. It also gave an MIC (Escherichia coli [24]) of 1 µg/mL, an MIC (Enterobacter cloacae [25]) of 8 µg/mL and an MIC (Enterobacter cloacae [26]) of 1 µg/mL. It also gave an MIC (Enterobacter cloacae [27]) of 1 µg/mL, an MIC (Klebsiella pneumoniae [28]) of 1 µg/mL and an MIC (Enterobacter cloacae [29]) of 2 µg/mL. The MIC (Klebsiella pneumoniae [30]) was 4 µg/mL and the MIC (Citrobacter freundii [31]) was greater than 256 µg/mL.
